Reference: ChEMBL document CHEMBL5058577, “EUbOPEN Chemogenomics Library 2 (Multiplex)” (2022)

Tested on: U2OS
Assay: Multiplex assay against U2OS
Format: toxicity, cell-based
Conditions: human
Outline: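 At seeding, live cells were stained with Hoechst33342, BioTracker Green Microtubule Cytoskeleton Dye, MitoTracker Red and Annexin V Alexa Fluor 680. After compound addition they were imaged on a CQ1 microscope at 37°C and 5% CO2, and CellPathfinder machine-learning gating sorted them into Hoechst high-intensity objects or normal cells, with normal cells further split into healthy, pyknosed or fragmented nuclei and pyknosed cells into mitotic or apoptotic. Tubulin, mitochondrial-mass and membrane-permeability phenotypes are given as per cents of cells with healthy nuclei.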

[1] = 12 h, 1 µM, compound concentration 1 uM, replicate 1
[2] = 12 h, 1 µM, compound concentration 1 uM, replicate 2
[3] = 12 h, 10 µM, compound concentration 10 uM, replicate 1
[4] = 12 h, 10 µM, compound concentration 10 uM, replicate 2
[5] = 24 h, 1 µM, compound concentration 1 uM, replicate 1
[6] = 24 h, 1 µM, compound concentration 1 uM, replicate 2
[7] = 24 h, 10 µM, compound concentration 10 uM, replicate 1
[8] = 24 h, 10 µM, compound concentration 10 uM, replicate 2
[9] = 48 h, 1 µM, compound concentration 1 uM, replicate 1
[10] = 48 h, 1 µM, compound concentration 1 uM, replicate 2
[11] = 48 h, 10 µM, compound concentration 10 uM, replicate 1
[12] = 48 h, 10 µM, compound concentration 10 uM, replicate 2

O=C(O)Cc1ccccc1Nc1c(Cl)cccc1Cl [DICLOFENAC]
Population Apoptotic (%) [1]: 90%
Population Fragmented Nuclei (%) [1]: 15%
Population Healthy Nuclei (%) [1]: 78%
Population Hoechst High Intensity Objects (%) [1]: 5%
Population Membrane Permeable-Phenotype (%) [1]: 4%
Population Mitochondria Different-Phenotype (%) [1]: 4%
Population Mitotic Cells (%) [1]: 10%
Population Normal (%) [1]: 94%
Population Pyknosed Nuclei (%) [1]: 6%
Population Tubulin-Different-Phenotype (%) [1]: 4%
Total Cell Count [1]: 164
Population Apoptotic (%) [2]: 84%
Population Fragmented Nuclei (%) [2]: 13%
Population Healthy Nuclei (%) [2]: 76%
Population Hoechst High Intensity Objects (%) [2]: 0%
Population Membrane Permeable-Phenotype (%) [2]: 5%
Population Mitochondria Different-Phenotype (%) [2]: 2%
Population Mitotic Cells (%) [2]: 15%
Population Normal (%) [2]: 99%
Population Pyknosed Nuclei (%) [2]: 10%
Population Tubulin-Different-Phenotype (%) [2]: 2%
Population Apoptotic (%) [3]: 75%
Population Fragmented Nuclei (%) [3]: 20%
Population Healthy Nuclei (%) [3]: 68%
Population Hoechst High Intensity Objects (%) [3]: 2%
Population Membrane Permeable-Phenotype (%) [3]: 8%
Population Mitochondria Different-Phenotype (%) [3]: 4%
Population Mitotic Cells (%) [3]: 25%
Population Normal (%) [3]: 97%
Population Pyknosed Nuclei (%) [3]: 11%
Population Tubulin-Different-Phenotype (%) [3]: 4%
Total Cell Count [3]: 258
Population Apoptotic (%) [4]: 72%
Population Fragmented Nuclei (%) [4]: 14%
Population Healthy Nuclei (%) [4]: 76%
Population Hoechst High Intensity Objects (%) [4]: 3%
Population Mitochondria Different-Phenotype (%) [4]: 3%
Population Mitotic Cells (%) [4]: 27%
Population Normal (%) [4]: 96%
Population Pyknosed Nuclei (%) [4]: 9%
Population Tubulin-Different-Phenotype (%) [4]: 8%
Population Apoptotic (%) [5]: 92%
Population Fragmented Nuclei (%) [5]: 15%
Population Healthy Nuclei (%) [5]: 76%
Population Hoechst High Intensity Objects (%) [5]: 4%
Population Membrane Permeable-Phenotype (%) [5]: 2%
Population Mitochondria Different-Phenotype (%) [5]: 2%
Population Mitotic Cells (%) [5]: 7%
Population Normal (%) [5]: 95%
Population Pyknosed Nuclei (%) [5]: 7%
Population Tubulin-Different-Phenotype (%) [5]: 2%
Total Cell Count [5]: 191
Population Apoptotic (%) [6]: 87%
Population Fragmented Nuclei (%) [6]: 19%
Population Healthy Nuclei (%) [6]: 70%
Population Hoechst High Intensity Objects (%) [6]: 3%
Population Membrane Permeable-Phenotype (%) [6]: 5%
Population Mitotic Cells (%) [6]: 12%
Population Normal (%) [6]: 96%
Population Pyknosed Nuclei (%) [6]: 10%
Total Cell Count [6]: 165
Population Apoptotic (%) [7]: 72%
Population Fragmented Nuclei (%) [7]: 17%
Population Healthy Nuclei (%) [7]: 72%
Population Hoechst High Intensity Objects (%) [7]: 0%
Population Membrane Permeable-Phenotype (%) [7]: 3%
Population Mitochondria Different-Phenotype (%) [7]: 1%
Population Mitotic Cells (%) [7]: 27%
Population Normal (%) [7]: 99%
Population Pyknosed Nuclei (%) [7]: 10%
Population Tubulin-Different-Phenotype (%) [7]: 2%
Total Cell Count [7]: 311
Population Apoptotic (%) [8]: 81%
Population Fragmented Nuclei (%) [8]: 15%
Population Healthy Nuclei (%) [8]: 77%
Population Hoechst High Intensity Objects (%) [8]: 1%
Population Membrane Permeable-Phenotype (%) [8]: 5%
Population Mitochondria Different-Phenotype (%) [8]: 2%
Population Mitotic Cells (%) [8]: 18%
Population Normal (%) [8]: 98%
Population Pyknosed Nuclei (%) [8]: 7%
Population Tubulin-Different-Phenotype (%) [8]: 4%
Total Cell Count [8]: 153
Population Apoptotic (%) [9]: 100%
Population Fragmented Nuclei (%) [9]: 17%
Population Healthy Nuclei (%) [9]: 71%
Population Hoechst High Intensity Objects (%) [9]: 4%
Population Membrane Permeable-Phenotype (%) [9]: 4%
Population Mitochondria Different-Phenotype (%) [9]: 2%
Population Mitotic Cells (%) [9]: 0%
Population Normal (%) [9]: 95%
Population Pyknosed Nuclei (%) [9]: 10%
Population Tubulin-Different-Phenotype (%) [9]: 2%
Total Cell Count [9]: 271
Population Apoptotic (%) [10]: 83%
Population Fragmented Nuclei (%) [10]: 15%
Population Healthy Nuclei (%) [10]: 70%
Population Hoechst High Intensity Objects (%) [10]: 3%
Population Mitochondria Different-Phenotype (%) [10]: 4%
Population Mitotic Cells (%) [10]: 16%
Population Normal (%) [10]: 96%
Population Pyknosed Nuclei (%) [10]: 14%
Population Tubulin-Different-Phenotype (%) [10]: 4%
Total Cell Count [10]: 216
Population Apoptotic (%) [11]: 86%
Population Fragmented Nuclei (%) [11]: 16%
Population Healthy Nuclei (%) [11]: 73%
Population Hoechst High Intensity Objects (%) [11]: 2%
Population Membrane Permeable-Phenotype (%) [11]: 6%
Population Mitochondria Different-Phenotype (%) [11]: 1%
Population Mitotic Cells (%) [11]: 13%
Population Normal (%) [11]: 97%
Population Pyknosed Nuclei (%) [11]: 10%
Population Tubulin-Different-Phenotype (%) [11]: 2%
Total Cell Count [11]: 436
Population Apoptotic (%) [12]: 100%
Population Fragmented Nuclei (%) [12]: 12%
Population Healthy Nuclei (%) [12]: 75%
Population Hoechst High Intensity Objects (%) [12]: 1%
Population Mitotic Cells (%) [12]: 0%
Population Normal (%) [12]: 98%
Population Pyknosed Nuclei (%) [12]: 11%
Population Tubulin-Different-Phenotype (%) [12]: 6%
Total Cell Count [12]: 220
